Measurements as given in PMC10194142 (Virus Research, 2023).

Experiments:
ZIKV NS2B-NS3 protease [1] = biological target: T1, ZIKV NS2B-NS3 protease (Zika virus, UniProt Q32ZE1); assay: ZIKV NS2B-NS3 enzyme-based fluorescence peptide cleavage assay; format: biochemical; details: for protease activity inhibition efficacy in screening: inhibitor concentration of 50 μM, 5 μM protease, 10 μM substrate
T1 sequence (Q32ZE1 with tags, fused parts or gaps DEL1468-1489/Y1490G/V1491G/Y1492G/V1493G/K1494S/T1495G/K1497G/R1498G): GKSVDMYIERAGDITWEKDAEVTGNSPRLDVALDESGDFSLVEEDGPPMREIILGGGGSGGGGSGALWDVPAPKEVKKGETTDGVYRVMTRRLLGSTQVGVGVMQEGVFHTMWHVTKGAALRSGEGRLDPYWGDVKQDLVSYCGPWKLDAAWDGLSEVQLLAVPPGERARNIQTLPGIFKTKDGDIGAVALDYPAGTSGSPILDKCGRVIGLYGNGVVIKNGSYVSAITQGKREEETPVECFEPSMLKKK
Outline: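 His-tagged NS2B-NS3 protease was expressed in E. coli BL21(DE3) and purified by metal-affinity chromatography. Test compound at 6.25–100 μM was incubated with 5 μM protease in cleavage buffer for 30 min at 37 °C, then with 10 μM Boc-KKR-AMC for 1 h. AMC fluorescence was read at ex 355 / em 455 nm. Activity is expressed as % of the protease-alone control.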

ZIKV (MR-766) = assay: ZIKV RNA replication in infected Huh-7 cells by RT-qPCR; format: cell-based, Zika virus; details: for inhibition of ZIKV replication (ZIKV RNA level): 0.2, 0.69, 2, 6 μM for 72 h, Huh-7, MOI 0.1; for EC50: Zika virus, Huh-7, 72 h; for Selectivity index (SI = CC50/EC50): Huh-7 cells
[2] = Cell viability by ATPlite; format: cell-based; details: human, Huh-7 cells
ZIKV NS2B-NS3 protease [3] = biological target: T1, ZIKV NS2B-NS3 protease; assay: Kinetic analysis of inhibition mechanism; format: biochemical; details: for inhibition mechanism: 75 μM compound, 5 μM protease, Boc-KKR-AMC 0 to 20 μM; for Kcat / Vmax value: protease with 75 μM compound; for Kcat: untreated protease 0.0142; for Vmax value: untreated protease 0.071
Outline: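 Purified His-tagged NS2B-NS3 protease was expressed in E. coli BL21(DE3). 5 μM protease was preincubated with 75 μM test compound in cleavage buffer for 30 min at 37 °C. Boc-KKR-AMC at 0–20 μM was then added for 1 h at 37 °C. Released AMC was read at ex 355 / em 455 nm against an AMC standard curve. Mechanism was assigned from Lineweaver-Burk plots.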

ZIKV [4] = assay: ZIKV-infected ICR suckling mouse model; format: in vivo
Outline: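 Six-day-old ICR suckling mice (n = 6 per group) were injected intracerebrally with 10^4 pfu ZIKV. Mock mice received 60 °C heat-inactivated virus. Saline or test compound (1 or 10 mg/kg, i.c.) was given at days 1, 3 and 5 post-infection. At day 6, 0.1 g brain was lysed in RIPA for NS2B western blot. The remaining brain had H&E and IHC (NS1, Ly6C), with infiltration quantified. Data are mean ± SD.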

ZIKV [5] = details: plaque reduction assay; ref Chan et al., 2017; cited from earlier work
ZIKV [6] = details: primary placental cells, dose range of 0.2 to 1 μM; ref Tabata et al., 2016; cited from earlier work

With CC(=O)Oc1ccc(C=C2C(=O)N(c3ccccc3)C(=S)N(c3ccccc3)C2=O)cc1 [Compound 1, 4-((4,6-dioxo-1,3-diphenyl-2-thioxotetrahydropyrimidin-5(2H)-ylidene)methyl)phenyl acetate] as the molecule, how does the IC50 (ZIKV NS2B-NS3 protease [1]) read?
Its IC50 is 63.4 µM.

With COc1cc(C=C2C(=O)N(c3ccccc3)C(=S)N(c3ccccc3)C2=O)cc(Br)c1OCc1cccc2ccccc12 [Compound 2, 5-(3‑bromo-5‑methoxy-4-(naphthalen-1-ylmethoxy)benzylidene)−1,3-diphenyl-2-thioxodihydropyrimidine-4,6(1H,5H)-dione] as the molecule, how does the IC50 (ZIKV NS2B-NS3 protease [1]) read?
Its IC50 is 72.5 µM.

With COc1cc(C=C2C(=O)N(c3ccccc3)C(=S)N(c3ccccc3)C2=O)cc(I)c1OCc1ccccc1Cl [Compound 3, 5-(4-((2-chlorobenzyl)oxy)−3-iodo-5-methoxybenzylidene)−1,3-diphenyl-2-thioxodihydropyrimidine-4,6(1H,5H)-dione] as the molecule, how does the IC50 (ZIKV NS2B-NS3 protease [1]) read?
Its IC50 is 14 µM.

What about the “protease activity inhibition efficacy in screening” value (ZIKV NS2B-NS3 protease [1]) of the same molecule?
The value was “better protease activity inhibition efficacy than others”.

And the “inhibition of ZIKV replication (ZIKV RNA level)” value (shortened to “inhibition of ZIKV replication”) (ZIKV (MR-766))?
Its value is “could significantly inhibit ZIKV replication”.

What about the EC50 (ZIKV (MR-766)) of the same molecule?
Its EC50 is 2.15 µM.

What about the CC50 at 48 h [2] of the same molecule?
The CC50 at 48 h was > 200 µM.

And the inhibition mechanism (ZIKV NS2B-NS3 protease [3])?
The inhibition mechanism was “non-competitive”.

What about the Kcat (ZIKV NS2B-NS3 protease [3]) of the same molecule?
The Kcat was 0.00013 s⁻¹.

What about the Vmax value (ZIKV NS2B-NS3 protease [3]) of the same molecule?
Its Vmax value is 0.040 µmol/min.

For O=C1C(=Cc2cc(I)c(O)c(I)c2)C(=O)N(c2ccccc2)C(=S)N1c1ccccc1 [Compound 4, 5-(4‑hydroxy-3,5-diiodobenzylidene)−1,3-diphenyl-2-thioxodihydropyrimidine-4,6(1H,5H)-dione], which IC50 (ZIKV NS2B-NS3 protease [1]) is on record?
The IC50 was > 100 µM.

For CCc1ccc(S(=O)(=O)/N=C2\C=C(NS(=O)(=O)c3ccccc3)C(=O)c3ccccc32)cc1 [Compound 5, (E)−4-ethyl-N-(4-oxo-3-(phenylsulfonamido)naphthalen-1(4H)-ylidene)benzene sulfonamide], which IC50 (ZIKV NS2B-NS3 protease [1]) is on record?
Its IC50 is > 100 µM.

With Cc1cc(C)c(S(=O)(=O)/N=C2\C=C(NS(=O)(=O)c3ccccc3)C(=O)c3ccccc32)cc1C [Compound 6, (E)−2,4,5-trimethyl-N-(4-oxo-3-(phenylsulfonamido)naphthalen-1(4H)-ylidene)benzenesulfonamide] as the molecule, how does the IC50 (ZIKV NS2B-NS3 protease [1]) read?
The IC50 was > 100 µM.

Which IC50 (ZIKV NS2B-NS3 protease [1]) does the source give for Cc1ccc(S(=O)(=O)/N=C2\C=C(NS(=O)(=O)c3ccccc3)C(=O)c3ccccc32)cc1 [Compound 7, (E)−4-methyl-N-(4-oxo-3-(phenylsulfonamido)naphthalen-1(4H)-ylidene)benzenesulfonamide] here?
The IC50 was > 100 µM.

Which IC50 (ZIKV NS2B-NS3 protease [1]) does the source give for COc1cc(C=C2C(=O)N(c3ccc(C)cc3)C(=S)N(c3ccc(C)cc3)C2=O)cc(Br)c1O [Compound 8, 5-(3‑bromo-4‑hydroxy-5-methoxybenzylidene)−2-thioxo-1,3-di-p-tolyldihydropyrimidine-4,6(1H,5H)-dione] here?
Its IC50 is 6.85 µM.

What about the “protease activity inhibition efficacy in screening” value (ZIKV NS2B-NS3 protease [1]) of the same molecule?
Its value is “better protease activity inhibition efficacy than others”.

What about the “inhibition of ZIKV replication” value (ZIKV (MR-766)) of the same molecule?
Its value is “could significantly inhibit ZIKV replication”.

And the EC50 (ZIKV (MR-766))?
Its EC50 is 0.52 µM.

What about the CC50 at 48 h [2] of the same molecule?
Its CC50 at 48 h is > 200 µM.

And the inhibition mechanism (ZIKV NS2B-NS3 protease [3])?
The inhibition mechanism was “non-competitive”.

What about the Kcat (ZIKV NS2B-NS3 protease [3]) of the same molecule?
The Kcat was 0.00015 s⁻¹.

And the Vmax value (ZIKV NS2B-NS3 protease [3])?
The Vmax value was 0.045 µmol/min.

What about the “survival (protection from lethal ZIKV infection)” value (ZIKV [4]; 1 mg/kg or 10 mg/kg on days 1, 3, 5, observed 6 days, vs saline) of the same molecule?
Its value is “protected all ZIKV-infected suckling mice from lethal ZIKV infection”.

And the “clinical score (sickness)” value (ZIKV [4]; 1 mg/kg or 10 mg/kg on days 1, 3, 5, vs saline)?
The value was “a delay in the sickness induced by ZIKV infection”.

What about the “Ly6C+ monocyte infiltration in brain tissue” value (ZIKV [4]; 6 dpi, vs saline-treated group) of the same molecule?
Its value is “significantly less accumulated”.

What about the “ZIKV NS1 level in brain tissue (IHC)” value (ZIKV [4]; 6 dpi, vs saline-treated group) of the same molecule?
The value was “significantly decreased”.

What about the “ZIKV NS2B protein level in brain tissue (western blot)” value (ZIKV [4]; 6 dpi, vs saline-treated group) of the same molecule?
The value was “significantly decreased”.

For Cc1ccc(NC(=O)COc2ccc(C=C3C(=O)N(c4ccccc4)C(=S)N(c4ccccc4)C3=O)cc2)cc1C [Compound 9, N-(3,4-dimethylphenyl)−2-(4-((4,6-dioxo-1,3-diphenyl-2-thioxotetrahydropyrimidin-5(2H)-ylidene)methyl)phenoxy)acetamide], which IC50 (ZIKV NS2B-NS3 protease [1]) is on record?
Its IC50 is 14.2 µM.

And the “protease activity inhibition efficacy in screening” value (ZIKV NS2B-NS3 protease [1])?
The value was “better protease activity inhibition efficacy than others”.

And the “inhibition of ZIKV replication” value (ZIKV (MR-766))?
The value was “could significantly inhibit ZIKV replication”.

What about the “Selectivity index (SI = CC50/EC50)” value (ZIKV (MR-766)) of the same molecule?
Its value is 17.46.

And the EC50 (ZIKV (MR-766))?
Its EC50 is 3.52 µM.

What about the CC50 at 48 h [2] of the same molecule?
The CC50 at 48 h was 61.5 µM.

What about the inhibition mechanism (ZIKV NS2B-NS3 protease [3]) of the same molecule?
The inhibition mechanism was “non-competitive”.

What about the Kcat (ZIKV NS2B-NS3 protease [3]) of the same molecule?
Its Kcat is 0.000143 s⁻¹.

What about the Vmax value (ZIKV NS2B-NS3 protease [3]) of the same molecule?
Its Vmax value is 0.043 µmol/min.

Which IC50 (ZIKV NS2B-NS3 protease [1]) does the source give for CC(C)c1ccc(S(=O)(=O)/N=C2/C=C(NS(=O)(=O)c3ccccc3)C(=O)c3ccccc32)cc1 [Compound 10, (Z)−4-isopropyl-N-(4-oxo-3-(phenylsulfonamido)naphthalen-1(4H)-ylidene)benzenesulfonamide] here?
Its IC50 is > 100 µM.

For Cc1ccc(S(=O)(=O)/N=C2\C=C(NS(=O)(=O)c3ccccc3)C(=O)c3ccccc32)c(C)c1 [Compound 11, (E)−2,4-dimethyl-N-(4-oxo-3-(phenylsulfonamido)naphthalen-1(4H)-ylidene)benzenesulfonamide], which IC50 (ZIKV NS2B-NS3 protease [1]) is on record?
Its IC50 is > 100 µM.

What does the source list for Oc1cccc(-c2c3nc(c(-c4cccc(O)c4)c4ccc([nH]4)c(-c4cccc(O)c4)c4nc(c(-c5cccc(O)c5)c5ccc2[nH]5)CC4)C=C3)c1 [Temoporfin, reference compound]?
IC50 (ZIKV NS2B-NS3 protease [1]): 18.8 µM; Selectivity index (SI = CC50/EC50) (ZIKV (MR-766)): 30.53; EC50 (ZIKV (MR-766)): 2 µM; CC50 at 48 h [2]: 61.1 µM

With CC(C)C[C@H]1C(=O)N2CCC[C@H]2[C@]2(O)O[C@](NC(=O)[C@@H]3C=C4c5cccc6[nH]c(Br)c(c56)C[C@H]4N(C)C3)(C(C)C)C(=O)N12 [bromocriptine] as the molecule, how does the ZIKV-mediated plaque reduction (ZIKV [5]) read?
Its ZIKV-mediated plaque reduction is ~100%.

For duramycin, which “block of ZIKV infection” value (ZIKV [6]) is on record?
Its value is > 80%.
